Screening results from PubChem.
ABHD5 PLIN5 PPI: inhibitors of human ABHD5-perilipin-5 interaction; Split G. princeps luciferase complementation, luminescence, 4 h; inhibition, % at 4 µM; actives 0.78% (n = 360,000);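 active = inhibition above the mean inhibition across every tested compound plus 3 SD, cut at about 22% in these data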;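 also: 0% = DMSO only wells and the 100% control is not disclosed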
Target sequence (Q00G26 whole entry, looked up): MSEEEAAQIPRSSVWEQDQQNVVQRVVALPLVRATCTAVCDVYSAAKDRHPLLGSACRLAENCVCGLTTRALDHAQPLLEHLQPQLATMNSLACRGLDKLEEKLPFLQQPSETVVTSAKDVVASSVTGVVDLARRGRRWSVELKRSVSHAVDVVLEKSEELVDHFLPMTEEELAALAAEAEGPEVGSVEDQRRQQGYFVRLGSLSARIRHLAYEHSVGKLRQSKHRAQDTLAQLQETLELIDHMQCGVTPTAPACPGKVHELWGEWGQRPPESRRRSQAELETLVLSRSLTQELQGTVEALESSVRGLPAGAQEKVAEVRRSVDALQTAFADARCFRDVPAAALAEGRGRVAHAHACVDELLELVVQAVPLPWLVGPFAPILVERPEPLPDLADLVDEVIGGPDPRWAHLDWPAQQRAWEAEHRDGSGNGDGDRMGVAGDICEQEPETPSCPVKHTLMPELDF
Target sequence (Q8WTS1 whole entry, looked up): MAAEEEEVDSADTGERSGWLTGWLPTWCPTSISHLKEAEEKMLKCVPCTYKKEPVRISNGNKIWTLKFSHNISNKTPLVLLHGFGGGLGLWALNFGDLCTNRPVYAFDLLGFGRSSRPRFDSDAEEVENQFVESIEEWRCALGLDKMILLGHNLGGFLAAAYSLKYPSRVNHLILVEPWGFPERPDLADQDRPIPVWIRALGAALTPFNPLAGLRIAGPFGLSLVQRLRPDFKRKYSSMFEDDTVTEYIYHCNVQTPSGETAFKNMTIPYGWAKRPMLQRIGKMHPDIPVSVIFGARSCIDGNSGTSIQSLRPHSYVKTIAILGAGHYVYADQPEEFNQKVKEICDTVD
TLR4-MyD88 BLA: inhibitors of human TLR4-MyD88 binding. O00206+Q99836. HeLa CL3-4 TLR4/MyD88 BLA complementation, FRET ratio. inhibition, % at 8.4 µM. actives 0.18% (n = 200,000); in the data active = inhibition above about 25%;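 also: 0% = vehicle and 100% = reference inhibitor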
NOD2 RIPK2 PPI: NOD2-RIPK2 protein interaction inhibition; O43353; CHO BLA complementation NOD2-RIPK2, CCF4 ratio; inhibition, % at 4.98 µM; actives 0.38% (n = 360,000); in the data active = inhibition above about 21%;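 also: 0% = vehicle only and 100% = reference blocker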
TLR9-MyD88 block: TLR9-MyD88 interaction inhibition | AID 504734 | actives 0.21% (n = 340,000) | CHO BLA complementation TLR9-MyD88, CCF4 FRET ratio | inhibition, % at 4.98 µM | Q9NR96+Q99836;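 active = inhibition above the mean over all tested compounds plus 3 SD, cut at about 21% in these data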;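 also: 0% = DMSO only wells and 100% = clavulanate BLA inhibitor control wells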
Dynein cargo inh: blocks dynein driven cargo transport along microtubules | 3617.4 mouse cells, GR-EGFP nuclear translocation imaging; test concentration mostly 20 µM; stimulated with dexamethasone, 1 µM; stronger effect = lower value | z-score, hits read low | actives 0.47% (n = 220,000);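 active = plate z-score of nuclear minus cytoplasmic receptor signal below a set negative limit, without overly bright fluorescence or cell loss, cut at about -3.5 in these data, passing the limit was not always enough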;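 also: z-score of nuclear minus cytoplasmic ring GR-EGFP intensity difference per well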
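medium = tetracycline-free induction medium containing charcoal-stripped FBS | probe or stimulus = dexamethasone, 1.0 µM final | timing = 48 h induction, then 1 h compound, then 30 min agonist, 37 °C | detection = automated 10x imaging of fixed Hoechst-stained cells | read-out basis = nuclear versus cytoplasmic GR-EGFP signal, averaged per well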
B2AR ag: agonists of human beta-2 adrenergic receptor inducing internalization | response, % (no concentration beside the values) | actives 0.43% (n = 340,000) | P07550 | Am2.2-beta2AR cells, FAP receptor internalization, flow cytometry | AID 504454;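 active = response above a set limit, near 3 SD of response in nonfluorescent compounds, cut at about 42% in these data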
TLR4 MyD88 cnf: confirmation of human TLR4-MyD88 binding inhibitors | shares compounds with TLR4-MyD88 BLA | HeLa CL3-4 BLA complementation, CCF4 FRET ratio | AID 941 | actives 50% (n = 350) | inhibition, % at 8.4 µM;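 active = mean inhibition across three repeat runs above about 25% carried over from the earlier screen, limit read from the data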;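 also: plate controls were DMSO only for no effect and clavulanic acid blocking BLA at full dose for full effect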
BLA inhibitor ct: inhibits beta-lactamase activity, counter-screen to TLR4-MyD88 binding inhibitors; shares compounds with TLR4-MyD88 BLA; HeLa BLA reporter, CCF4 FRET ratio; inhibition, % at 8.4 µM; actives 63% (n = 350);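 active = mean inhibition over three repeats above about 26% taken from the earlier screen, limit read from the data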;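 also: HeLa cells stably expressing beta-lactamase reporter as counterscreen for TLR4-MyD88 inhibitors; 0% = DMSO and 100% = clavulanic acid full inhibition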
Dynein confirm: dynein cargo transport inhibition, confirmation; shares compounds with Dynein cargo inh; 3617.4 GR-EGFP nuclear translocation imaging, dexamethasone-induced; calls only at 20 µM; actives 69% (n = 1,000); AID 463116;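 active = inhibition of receptor movement into the nucleus at or above a set limit in both runs, with normal cell brightness and cell count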;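 also: dexamethasone at 1 µM final in well for 30 min; nuclear minus cytoplasmic GR-EGFP mean intensity difference in channel 2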
* hit, by the source's call. Shown are actives, neighbours in structure and some others; about 1.6% of the full set was active somewhere.

For CN(C)c1nc(C=C(C#N)C#N)c(Cl)n1-c1ccc(F)cc1 the results were ABHD5 PLIN5 PPI 2.1, TLR4-MyD88 BLA 34.6*, NOD2 RIPK2 PPI 2.2, TLR9-MyD88 block 7.2, Dynein cargo inh -6.64*, B2AR ag 52.4*, TLR4 MyD88 cnf 27.2*, BLA inhibitor ct 9.3 and Dynein confirm active.
For Cn1c(=O)c(C(=O)CCl)c(N)n(Cc2ccccc2)c1=O the results were ABHD5 PLIN5 PPI 4.6, TLR4-MyD88 BLA -17.1, NOD2 RIPK2 PPI -1.1, TLR9-MyD88 block 2.6, Dynein cargo inh -0.162 and B2AR ag 1.4.
For Cc1ccc(/C=C2\CCC3=C2OC(N)=C(C#N)C3c2ccc(C)cc2)cc1 (configuration not stated) the results were ABHD5 PLIN5 PPI 5.6, TLR4-MyD88 BLA 34.1*, NOD2 RIPK2 PPI 10.7, TLR9-MyD88 block 11.0, Dynein cargo inh -8.97, TLR4 MyD88 cnf 28.6*, BLA inhibitor ct 65.7* and Dynein confirm inactive.
Screening C=CCNC(=O)c1cc2cc(Cl)ccc2nc1N returned ABHD5 PLIN5 PPI -4.2 and NOD2 RIPK2 PPI -6.5.
For O=C(CSc1nnc(NC(=O)c2ccccc2F)s1)NCC1CCCO1 (configuration not stated) the results were ABHD5 PLIN5 PPI -0.8, NOD2 RIPK2 PPI 4.0, TLR9-MyD88 block -16.5 and B2AR ag 6.5.
For COc1cccc(/C(O)=C/c2nc3ccc(C(=O)NCCc4ccc(Cl)cc4)cc3[nH]c2=O)c1 the results were ABHD5 PLIN5 PPI 4.5, TLR4-MyD88 BLA 9.9, NOD2 RIPK2 PPI -5.7, TLR9-MyD88 block -10.1, Dynein cargo inh -6.81, B2AR ag -32.2 and Dynein confirm active.
CC1(C)Cc2c(sc3c4nnnn4c4nnnn4c23)CO1 was read as TLR4-MyD88 BLA 4.7, Dynein cargo inh -4.73* and Dynein confirm inactive.
Screening COc1ccc(-c2sc(Nc3ccc(F)c(F)c3F)nc2CCC(=O)NN)cc1 returned ABHD5 PLIN5 PPI 6.2, NOD2 RIPK2 PPI 2.0, TLR9-MyD88 block -10.4 and B2AR ag -3.1.
COc1ccc(-c2c(C#N)c(N)nc3sc(C(=O)c4ccccc4)c(N)c23)cc1 was read as ABHD5 PLIN5 PPI -1.1, TLR4-MyD88 BLA -6.3, NOD2 RIPK2 PPI 2.9, TLR9-MyD88 block -35.1, Dynein cargo inh -3.87, B2AR ag -5.6 and Dynein confirm inactive.
Screening O=S(=O)(c1ccccc1)c1ncc(C(F)(F)F)cc1Cl returned ABHD5 PLIN5 PPI 21.8, TLR4-MyD88 BLA 9.2, NOD2 RIPK2 PPI 9.4, TLR9-MyD88 block -3.8, Dynein cargo inh -6.39*, B2AR ag 3.1 and Dynein confirm active.
`O=c1c2ccccc2sn1-c1cccc(Cl)c1` gave ABHD5 PLIN5 PPI -6.6, NOD2 RIPK2 PPI 0.8 and TLR9-MyD88 block 10.7.
